The subject of data set [1] is Hepatitis C virus. The data set is described as follows: Antiviral activity against HCV expressing E1E2 glycoprotein with Vpr-deficient HIV vector assessed as inhibition of viral entry in human Huh7 cells at 20 ug/ml measured after 72 hrs by luciferase reporter gene assay. The format is functional, organism-based. The settings on record: Hepacivirus hominis, Huh-7. The method in brief: (§1)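 HCVpp (E1E2 with HIV luciferase vector, made in 293T) was mixed at room temperature with 20 µg/mL compound and added to Huh7 cells for 6 h, then replaced by growth medium. Cells were lysed at 72 h postinfection and luciferase read as % inhibition. Samples in duplicate, experiments repeated at least three times.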
Background: A reporter such as luciferase makes a cellular process visible.

In data set [2] the test system is Hepatitis C virus. The data set is described as follows: Antiviral activity against HCV expressing E1E2 glycoprotein with Vpr-deficient HIV vector assessed as inhibition of viral entry in human Huh7 cells at 20 ug/ml after 72 hrs by luciferase reporter gene assay in presence of beta-glucosidase enzyme for 0.5 hrs. The format is functional, Hepacivirus hominis. The settings on record: Huh-7. In a few lines:
(§2)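 Iridoid glucosides were hydrolysed with β-glucosidase for 0.5 h or 4 h before testing at 20 µg/mL. Hydrolysates were mixed at rt with HCVpp and incubated with Huh7 cells for 6 h, then the medium was changed. Luciferase was read at 72 h postinfection as % inhibition. Duplicates, ≥3 experiments.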

The subject of data set [3] is Hepatitis C virus. The data set is described as follows: Antiviral activity against HCV expressing E1E2 glycoprotein with Vpr-deficient HIV vector assessed as inhibition of viral entry in human Huh7 cells at 20 ug/ml after 72 hrs by luciferase reporter gene assay in presence of beta-glucosidase enzyme for 4 hrs. Type of data set: functional, Hepacivirus hominis. The settings on record: Huh-7. The method in brief: as §2

Data set [4] relates to Hepatitis C virus. The data set is described as follows: Antiviral activity against HCV expressing E1E2 glycoprotein with Vpr-deficient HIV vector assessed as inhibition of pseudoparticle entry in human Huh7 cells at 100 ug/ml preincubated for 20 mins measured after 72 hrs by luciferase reporter gene assay. Type of data set: functional. The settings on record: Huh-7. The method in brief: (§3)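 HCV E1E2 or VSVG pseudoviruses were made by cotransfecting 293T cells with the envelope plasmid and pNL4-3-Luc-R-E-, then harvested at 48 h and filtered. Each pseudovirus was preincubated 20 min at rt with 100 µg/mL sample or DMSO, then put on Huh7 cells for 6 h before the medium was replaced. Luciferase was read at 72 h as % of no-drug control. Duplicates, ≥3 experiments.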

For data set [5], the system named is Hepatitis C virus. Kind of data set: Antiviral activity against HCV expressing E1E2 glycoprotein with Vpr-deficient HIV vector assessed as inhibition of pseudoparticle entry in human Huh7 cells preincubated for 20 mins measured after 72 hrs by luciferase reporter gene assay. Type of data set: functional, organism-based, Hepacivirus hominis. The settings on record: Huh-7. The method in brief: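 HCV E1E2/HIV-luciferase pseudovirus was preincubated 20 min at rt with a range of concentrations in µg/mL and incubated with Huh7 cells (8 × 10^4 per well, seeded the day before) for 6 h, then the medium was replaced. Luciferase was measured at 72 h and expressed as % of no-drug control. IC50 came from the concentration-response. Duplicates, ≥3 repeats.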

Data set [6] has as its system Vesicular stomatitis virus. The data set is described as follows: Antiviral activity against VSV with Vpr-deficient HIV vector assessed as inhibition of VSVG pseudo-particle entry in human Huh7 cells at 100 ug/ml preincubated for 20 mins measured after 72 hrs by luciferase reporter gene assay. Type of data set: functional, organism-based. The settings on record: Huh-7. In a few lines:
as §3

A short description of data set [7]: Cytotoxicity against human HepG2(2.2.15) cells at 50 ug/ml. Type of data set: cell-based.
The target in data set [8] is T1, CD81 antigen (Homo sapiens) (UniProt P60033).
T1 sequence (whole entry): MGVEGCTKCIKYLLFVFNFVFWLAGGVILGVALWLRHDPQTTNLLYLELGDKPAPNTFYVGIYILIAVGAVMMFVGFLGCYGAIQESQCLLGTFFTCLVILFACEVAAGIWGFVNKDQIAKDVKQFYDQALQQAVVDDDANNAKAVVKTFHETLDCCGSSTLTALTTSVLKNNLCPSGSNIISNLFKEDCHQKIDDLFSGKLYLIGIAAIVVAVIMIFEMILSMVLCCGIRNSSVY
Kind of data set: Inhibition of human recombinant GST-tagged CD81 protein assessed as HCV E1E2 binding after 1 hr by Western blot analysis. In a few lines: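 Lysates of 293T cells expressing HCV E1E2 were taken 48 h post-transfection in 0.5% Triton X-100 buffer with protease inhibitor and clarified. They were rocked with 50 µg/mL compound or DMSO and 5 µg CD81-GST (large extracellular loop of human CD81) at 4 °C for 16 h. Glutathione beads were added for 1 h at 4 °C, then washed. Western blot for E2 and GST; GST alone served as control.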
For orientation: A western blot detects proteins with antibodies after separation by electrophoresis.

Data set [9] relates to Hepatitis C virus. The data set is described as follows: Antiviral activity against HCV infected in human Huh7 cells assessed as inhibition of viral replication after 48 hrs by NS5A staining. The settings on record: Huh-7, 48 h.
Data set [10] deals with Hepatitis C virus. The data set is described as follows: Antiviral activity against HCV expressing E1E2 glycoprotein with Vpr-deficient HIV vector assessed as inhibition of viral entry in human Huh7 cells at 20 ug/ml after 72 hrs by luciferase reporter gene assay. The format is functional, Hepacivirus hominis. The conditions noted are these: Huh-7, 72 h. The method in brief:
as §1

pIC50: −log10 of the molar value. Values after ≈ are worked out from the molar mass of the structure shown. Active and inactive are the calls of the source. The rule behind the calls is not given here.

For orientation: inhibition means the relative decrease from the control value, in per cent. As to `C[C@H]1[C@H]2[C@H](O[C@@H]3O[C@H](CO)[C@@H](O)[C@H](O)[C@H]3O)OC=C(C(=O)O)[C@H]2C[C@@H]1O`, the result in [1] was inactive. Besides, the inhibition at 20 µg/mL in data set [2] is -21.6%; in data set [3] it was 5.3%.

Take `COC(=O)C1=CO[C@@H](O[C@@H]2O[C@H](CO)[C@@H](O)[C@H](O)[C@H]2O)[C@@H]2[C@H](C)[C@@H](O)C[C@H]12`: in data set [1], the result was inactive. The inhibition at 20 µg/mL in data set [2] was -12.7%; in [3], 0.4%.

`COC(=O)C1=CO[C@@H](O[C@@H]2O[C@H](CO)[C@@H](O)[C@H](O)[C@H]2O)[C@H]2[C@@H]1[C@H](O)[C@H](O)[C@]2(C)O`: the result in data set [4] (Hepacivirus hominis) and in data set [1] was inactive.

Consider `OCC1=C[C@@H](O)[C@@H]2C=CO[C@@H](O[C@@H]3O[C@H](CO)[C@@H](O)[C@H](O)[C@H]3O)[C@H]12`, for which the outcome in data set [1] was inactive.

A word on the pIC50: it is −log10 of the IC50, conventionally taken in molar units. For orientation: IC50 means the point on the concentration scale where inhibition reaches its midpoint. On to `COC(=O)C1=COC(O)[C@H]2[C@@H]1[C@H](O)[C@H](O)C2(C)O` (mixture of isomers), for which, in [5], the pIC50 is 5.64. In addition, the inhibition at 100 µg/mL in data set [4] turned out to be 50%. Moreover, the outcome in data set [6], in data set [1] and in data set [8] was inactive. For the same molecule, the Activity entry in [7] is reported as “Non-toxic”. Moreover, the IC50 in data set [9] turned out to be 15 µg/mL.

In the case of `O=C(OCC1=C[C@@H](O)[C@@H]2C=CO[C@@H](O[C@@H]3O[C@H](CO)[C@@H](O)[C@H](O)[C@H]3O)[C@H]12)c1ccc(O)cc1` [AGNUSIDE], the outcome in data set [1] was inactive. Moreover, the inhibition at 20 µg/mL in data set [2] was determined as 12.9%; in data set [3], 20.3%.

For `O=C(/C=C/c1ccc(O)cc1)OCC1=C[C@@H](O)[C@@H]2C=CO[C@@H](O[C@@H]3O[C@H](CO)[C@@H](O)[C@H](O)[C@H]3O)[C@H]12` [EUROSTOSIDE], the outcome in data set [1] and in [8] was inactive. For the same molecule, the results for the inhibition at 20 µg/mL in data set [2] and in [3] were 46.6% and 56.6%, respectively. Besides, in [9], the IC50 came out at 20 µg/mL (≈ 40.6 µM).

Consider `COC(=O)C1=CO[C@@H](O[C@@H]2O[C@H](CO)[C@@H](O)[C@H](O)[C@H]2O)[C@H]2[C@@H]1C=C[C@@]2(O)CO` [GARDENOSIDE], for which the outcome in data set [1] was inactive. Moreover, the values for the inhibition at 20 µg/mL in [2] and in data set [3] were -3.4% and 21.1%, respectively.

In the case of `COC(=O)C1=CO[C@@H](O)[C@@H]2C(CO)=CC[C@H]12` [GENIPIN], the outcome in data set [8] was inactive. The inhibition at 20 µg/mL in data set [10] is 73.2%. In [9], the IC50 was determined as 20 µg/mL (≈ 88.4 µM).

In the case of `COC(=O)C1=CO[C@@H](O[C@@H]2O[C@H](CO)[C@@H](O)[C@H](O)[C@H]2O)[C@@H]2C(CO)=CC[C@H]12` [GENIPOSIDE], in data set [1], the outcome was inactive. Moreover, the inhibition at 20 µg/mL came out at 9.8% in [2], 17.1% in [3] and 1.1% in data set [10].

With `C[C@]1(OC(=O)/C=C/c2ccccc2)C[C@@H](O)[C@]2(O)C=CO[C@@H](O[C@@H]3O[C@H](CO)[C@@H](O)[C@H](O)[C@H]3O)[C@@H]21` [HARPAGOSIDE], the result in data set [1] was inactive. Further, the inhibition at 20 µg/mL in data set [2] is -41.7%; in data set [3], 17.1%; in data set [10], 2.1%.

As to `C[C@@H]1[C@H]2[C@H](O[C@@H]3O[C@H](CO)[C@@H](O)[C@H](O)[C@H]3O)OC=C(C(=O)O)[C@H]2C[C@@H]1O` [LOGANIC ACID], the result in [1] and in data set [8] was inactive. In addition, the values for the inhibition at 20 µg/mL in data set [2] and in data set [3] were 39.4% and 52.5%, respectively. In addition, the IC50 in [9] was 11 µg/mL (≈ 29.2 µM).

Turning to `COC(=O)C1=CO[C@@H](O[C@@H]2O[C@H](CO)[C@@H](O)[C@H](O)[C@H]2O)[C@@H]2[C@@H](C)[C@@H](O)C[C@H]12` [LOGANIN], the outcome in data set [1] and in data set [8] was inactive. Further, the figures for the inhibition at 20 µg/mL in data set [2] and in [3] were 24.8% and 41.4%, respectively. The IC50 in data set [9] turned out to be 16 µg/mL (≈ 41 µM).

Take `COc1cc(C(=O)O[C@H]2[C@@H]3C=CO[C@@H](O[C@@H]4O[C@H](CO)[C@@H](O)[C@H](O)[C@H]4O)[C@@H]3[C@@]3(CO)O[C@@H]23)ccc1O` [PICROSIDE II]: the result in [1] was inactive. The inhibition at 20 µg/mL in [2] was determined as 31.6%; in data set [3], 59.4%.

On to `COC(=O)C1=CO[C@@H](O[C@@H]2O[C@H](CO)[C@@H](O)[C@H](O)[C@H]2O)[C@H]2[C@@H]1[C@H](O)C[C@]2(C)O` [SHANZHISIDE METHYL ESTER], for which the result in [1] and in [8] was inactive. Further, the inhibition at 20 µg/mL in [2] was 49%; in data set [3], 61.2%; in [10], -13.1%. Further, the IC50 in [9] was found to be 18 µg/mL (≈ 44.3 µM).

With `COC(=O)C1=CO[C@@H](O[C@@H]2O[C@H](CO)[C@@H](O)[C@H](O)[C@H]2O)[C@H]2[C@@H]1C(=O)C[C@@H]2C` [VERBENALIN], in data set [1], the outcome was inactive. Moreover, the inhibition at 20 µg/mL in data set [2] is 21.9%; in [3] it was 43.4%.

For the origin of these results see ChEMBL document CHEMBL1153732, “Lamiridosins, hepatitis C virus entry inhibitors from Lamium album” (J Nat Prod, 2009).
